{"data": "Measured values pooled from the literature", "note": "Each line is one published result; the experiments were not run side by side."}
{"Compound": "CCCCCCCCCCCCCCCC(=O)NCCO", "system": "water", "conditions": "12 h, 37 °C", "measurement": "thermodynamic solubility", "result": "< 0.016 mg/mL"}
{"Compound": "N#Cc1ccc(C[C@H](Nc2c(Nc3ccc(F)cc3)c(=O)c2=O)C(=O)N2CCc3ccccc32)cc1", "system": "aqueous buffer", "conditions": "2 h, pH 7.4, 37 °C", "measurement": "kinetic solubility", "result": "11.8 µM"}
{"Compound": "CN1CCN(c2cccc(-c3ccc4ncnc(Nc5ccc(Cl)c(C(F)(F)F)c5)c4c3)c2)CC1", "system": "aqueous buffer", "conditions": "pH 7.4, 25 °C", "measurement": "thermodynamic solubility", "result": "< 1.4 µM"}
{"Compound": "N#Cc1ccc(C[C@H](Nc2c(Nc3ccc(Br)cc3)c(=O)c2=O)C(=O)N2CCc3ccccc32)cc1", "system": "aqueous buffer", "conditions": "2 h, pH 7.4, 37 °C", "measurement": "kinetic solubility", "result": "9.2 µM"}
{"Compound": "CCN(CC)CCNC(=O)c1cc(S(C)(=O)=O)cnc1OC", "system": "PBS", "conditions": "2 h, pH 7.4, 25 °C", "measurement": "kinetic solubility", "result": "393 µM"}
{"Compound": "N#Cc1ccc(C[C@H](NC(=O)c2cc3cc(F)ccc3[nH]2)C(=O)N2CCc3ccccc32)cc1", "system": "aqueous buffer", "conditions": "2 h, pH 7.4, 37 °C", "measurement": "kinetic solubility", "result": "1 µM"}
{"Compound": "Cc1ccccc1CN1C(=O)C2=C(CCN(Cc3ccccc3)C2)N2CCN=C12", "assay": "shake flask", "system": "aqueous buffer", "conditions": "pH 4.5", "measurement": "solubility", "result": "98.6 mg/mL"}
{"Compound": "CO[C@H]1C[C@@H]2CC[C@@H](C)[C@@](O)(O2)C(=O)C(=O)N2CCCC[C@H]2C(=O)O[C@H]([C@H](C)C[C@@H]2CC[C@@H](O)[C@H](OC)C2)CC(=O)[C@H](C)/C=C(\\C)[C@@H](O)[C@@H](OC)C(=O)[C@H](C)C[C@H](C)/C=C/C=C/C=C/1C", "system": "aqueous buffer", "conditions": "18 h, pH 7.4", "measurement": "thermodynamic solubility", "result": "6 µM"}
{"Compound": "CCCCCCCCCCCCCCCC(=O)NCCOC(=O)C[C@@H](CN)CC(C)C", "system": "water", "conditions": "12 h, 37 °C", "measurement": "thermodynamic solubility", "result": "3.46 mg/mL"}
{"Compound": "N#Cc1ccc(C[C@H](Nc2nnc(-c3ccc(F)cc3)o2)C(=O)N2CCc3ccccc32)cc1", "system": "aqueous buffer", "conditions": "2 h, pH 7.4, 37 °C", "measurement": "kinetic solubility", "result": "4.8 µM"}
{"Compound": "Fc1ccccc1Nc1nc(-c2ccncc2)nc2c1CNCC2", "system": "PBS", "conditions": "24 h, pH 7.4", "measurement": "thermodynamic solubility", "result": "596 µM"}
{"Compound": "Clc1ccc(Nc2ncnc3ccc(-c4cccc(N5CCOCC5)c4)cc23)cc1", "system": "aqueous buffer", "conditions": "pH 7.4, 25 °C", "measurement": "thermodynamic solubility", "result": "< 0.4 µM"}
{"Compound": "N#Cc1ccc(C[C@H](Nc2nnc(-c3ccc(F)cc3)s2)C(=O)N2CCc3ccccc32)cc1", "system": "aqueous buffer", "conditions": "2 h, pH 7.4, 37 °C", "measurement": "kinetic solubility", "result": "4.5 µM"}
{"Compound": "O=C(N1CCCCC1)C12CC(c3ccccc3)(C1)C2", "system": "PBS", "conditions": "2 h, pH 7.4, 25 °C", "measurement": "kinetic solubility", "result": "266 µM"}
{"Compound": "CN1CCN(c2cccc(-c3ccc4ncnc(Nc5ccc(Cl)c(Cl)c5)c4c3)c2)CC1", "system": "aqueous buffer", "conditions": "pH 7.4, 25 °C", "measurement": "thermodynamic solubility", "result": "< 1.7 µM"}
